In PubChem BioAssay AID588559 (The Scripps Research Institute Molecular Screening Center, 2011):
Activity calls are given as the source filed them.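 Rule for the calls: active = PAD4 enzyme activity blocked 50% or more; inactive = under 50% inhibition.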

Target: Protein-arginine deiminase type-4 (Homo sapiens) (UniProt Q9UM07)
Experiment: PAD4 inhibitors, single-concentration test, late-stage follow-up, biochemical, BAEE substrate, colorimetric citrulline readout (AID 588559)
Conditions: recombinant PAD4, BAEE substrate, colorimetric citrulline detection; at 100 µM; stronger effect = higher value
Method in brief: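 system = recombinant PAD4 | quantity = 0.2 µM PAD4 enzyme | timing = 15 min enzyme–compound preincubation, then 15 min BAEE reaction, 37 °C | signal = colorimetric citrulline absorbance at 540 nm | measure = % inhibition versus DMSO | control set = DMSO-treated PAD4 as uninhibited reference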

Sequence of Protein-arginine deiminase type-4 (Homo sapiens) (Q9UM07 whole entry, looked up): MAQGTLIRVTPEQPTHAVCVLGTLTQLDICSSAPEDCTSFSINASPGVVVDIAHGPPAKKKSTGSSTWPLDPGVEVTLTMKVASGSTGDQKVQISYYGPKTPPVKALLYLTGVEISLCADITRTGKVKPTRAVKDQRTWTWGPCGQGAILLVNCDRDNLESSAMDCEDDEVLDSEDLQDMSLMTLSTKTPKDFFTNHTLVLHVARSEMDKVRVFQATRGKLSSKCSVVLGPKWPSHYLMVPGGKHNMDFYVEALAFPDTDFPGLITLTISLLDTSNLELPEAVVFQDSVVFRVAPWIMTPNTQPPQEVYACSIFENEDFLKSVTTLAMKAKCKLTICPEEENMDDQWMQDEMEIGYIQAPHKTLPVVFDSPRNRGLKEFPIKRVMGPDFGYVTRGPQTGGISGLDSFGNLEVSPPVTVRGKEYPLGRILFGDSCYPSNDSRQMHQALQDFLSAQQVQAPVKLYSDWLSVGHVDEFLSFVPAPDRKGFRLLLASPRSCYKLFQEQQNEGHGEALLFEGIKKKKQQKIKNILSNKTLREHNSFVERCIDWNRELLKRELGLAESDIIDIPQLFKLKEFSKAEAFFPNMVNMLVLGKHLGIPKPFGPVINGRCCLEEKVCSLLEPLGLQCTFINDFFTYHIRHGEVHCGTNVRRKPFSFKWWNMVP

Row | Structure (SMILES) | inhibition
1 | COC(=O)c1cc(-c2ccccc2)c(C(=O)OC)c(-c2ccc3ccccc3n2)n1 | -11% (inactive)
2 | COC1=C(Br)C(=O)c2nc(-c3ccccn3)ccc2C1=O | 98%
3 | O=C1C=C(Br)C(=O)c2ncccc21 | 100%
4 | COC(=O)c1nnc(C(=O)OC)c(-c2ccc3ccccc3n2)n1 | -21% (inactive)
5 | NC1=CC(=O)c2ccc(-c3cc(C(=O)O)ccc3N)nc2C1=O | 97%
6 | COC(=O)c1nc(C(=O)OC)c(NC(C)=O)c(-c2ccccc2Br)c1C | 67%
7 | O=C(O)c1cccc(-c2ccc3ccc(Br)c(OCc4ccccc4)c3n2)n1 | -8% (inactive)
8 | NC1=CC(=O)c2ccc(-c3cccc(C(=O)O)n3)nc2C1=O | 98%
9 | COC(=O)c1nc(C(C)=O)c2[nH]c3ccccc3c2c1C | 0% (inactive)
10 | COC(=O)c1nnc(C(=O)OC)c(-c2ccc3c([N+](=O)[O-])c(OC)ccc3n2)n1 | -12% (inactive)
11 | COC(=O)c1nc(-c2ccc3c(n2)C(=O)C(Br)=CC3=O)c2[nH]c3ccccc3c2c1C | 0% (inactive)
12 | O=C1C(O)=C(O)C(=O)c2ncccc21 | 98%
13 | COC1=C(Br)C(=O)c2ncccc2C1=O | 90%

Second part, the molecule after the results:

Row | inhibition | Structure (SMILES)
14 | 2% (inactive) | CCOC(=O)c1nc(C(=O)OCC)c(C(=O)OCC)c(-c2ccc(OC)c(OC)c2OCc2ccccc2)c1C
15 | 27% (inactive) | COC(=O)c1cccc(-c2ccc3ccc(Br)c(O)c3n2)n1
16 | 90% | COC(=O)c1cccc(-c2ccc3c(n2)C(=O)C(Br)=CC3=O)n1
17 | -2% (inactive) | COC(=O)c1nnc(C(=O)OC)c(-c2ccc3cc(OC)ccc3n2)n1
18 | -13% (inactive) | COc1ccc2nc(C#N)ccc2c1[N+](=O)[O-]
19 | 98% | COC1=CC(=O)c2nc(C#N)ccc2C1=O
20 | 9% (inactive) | COC(=O)c1nc(C(=O)OC)c(N)c(-c2ccccc2Br)c1C
21 | 98% | COC1=C(I)C(=O)c2nc(C#N)ccc2C1=O
22 | 99% | COC1=C(N)C(=O)c2ncccc2C1=O
23 | 98% | NC1=CC(=O)c2cccnc2C1=O
24 | 97% | NC1=C(N)C(=O)c2ccccc2C1=O
25 | 91% | COC(=O)c1cccc(-c2ccc3c(n2)C(=O)C(N)=CC3=O)n1
26 | -12% (inactive) | COc1ccc2ncccc2c1[N+](=O)[O-]
27 | 88% | NC1=CC(=O)c2ccc(-c3ccccn3)nc2C1=O
28 | 97% | O=C1C(Br)=CC(=O)c2ncccc21
29 | -10% (inactive) | COc1ccc2nc(C#N)ccc2c1
